Experimental data as given in ChEMBL document CHEMBL1687796, “Synthesis and spectrum of the neoglycoside ACHN-490” (2010).
In brackets after ≈: the same amount, converted by molar mass.

Legend:
[1] = tested on: Staphylococcus aureus; assay: Antibacterial activity against aminoglycoside-resistant Staphylococcus aureus expressing APH(2'') + AAC(6') by broth microdilution method; assay type: functional
Method in brief: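 MICs were measured by broth microdilution following CLSI guidance. The strains formed a 25-strain screening panel with diverse aminoglycoside resistance mechanisms. The panel included Gram-negative and S. aureus strains carrying key aminoglycoside-modifying enzymes, strains with altered permeability or efflux, and an armA ribosomal methyltransferase strain.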

[2] = tested on: Acinetobacter baumannii; assay: Antibacterial activity against aminoglycoside-susceptible Acinetobacter baumannii by broth microdilution method; assay type: functional
[3] = tested on: Pseudomonas aeruginosa; assay: Antibacterial activity against wild type Pseudomonas aeruginosa expressing efflux pump by broth microdilution method; assay type: functional
Method in brief: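 MIC was determined by CLSI broth microdilution, read in μg/ml. The strain came from a 25-strain screening panel with diverse aminoglycoside resistance mechanisms. The panel included strains with changes in permeability or efflux, key aminoglycoside-modifying enzymes and an armA methyltransferase strain.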

[4] = tested on: Citrobacter; assay: Antibacterial activity against Citrobacter spp. by broth microdilution method; assay type: functional
Method in brief: (§1)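 MICs were determined by CLSI broth microdilution against clinical isolate panels that included aminoglycoside-resistant isolates. […] MIC90 was derived per group and not calculated when n was <10. Imipenem, ceftobiprole, ciprofloxacin and tigecycline MICs were also determined for the resistant isolates.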

[5] = tested on: Klebsiella sp.; assay: Antibacterial activity against Klebsiella spp. by broth microdilution method; assay type: functional; method in brief: as §1
[6] = tested on: Proteus mirabilis; assay: Antibacterial activity against Proteus mirabilis by broth microdilution method; assay type: functional; method in brief: as §1
[7] = Antibacterial activity against indole positive Proteae by broth microdilution method; assay type: functional; method in brief: as §1
[8] = tested on: Acinetobacter sp.; assay: Antibacterial activity against Acinetobacter spp. by broth microdilution method; assay type: functional; method in brief: as §1
[9] = tested on: Pseudomonas aeruginosa; assay: Antibacterial activity against Pseudomonas aeruginosa by broth microdilution method; assay type: functional; method in brief: as §1
[10] = tested on: Klebsiella aerogenes; assay: Antibacterial activity against aminoglycoside-resistant Enterobacter aerogenes expressing AAC(3)-2 by broth microdilution method; assay type: functional
Method in brief: (§2)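 Clinical aminoglycoside-resistant isolates were each carrying a single aminoglycoside-modifying enzyme. […] MICs were determined by CLSI broth microdilution.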

[11] = tested on: Klebsiella oxytoca; assay: Antibacterial activity against aminoglycoside-resistant Klebsiella oxytoca expressing AAC(3)-2 by broth microdilution method; assay type: functional; method in brief: as §2
[12] = tested on: Klebsiella aerogenes; assay: Antibacterial activity against aminoglycoside-resistant Enterobacter aerogenes expressing AAC(6')-1 by broth microdilution method; assay type: functional; method in brief: as §2
[13] = tested on: Escherichia coli; assay: Antibacterial activity against aminoglycoside-resistant Escherichia coli expressing AAC(6')-1 by broth microdilution method; assay type: functional; method in brief: as §2
[14] = tested on: Serratia marcescens; assay: Antibacterial activity against aminoglycoside-resistant Serratia marcescens expressing AAC(6')-1 by broth microdilution method; assay type: functional; method in brief: as §2
[15] = tested on: Acinetobacter baumannii; assay: Antibacterial activity against aminoglycoside-resistant Acinetobacter baumannii expressing […] by broth microdilution method; assay type: functional; method in brief: as §2
[16] = tested on: Pseudomonas aeruginosa; assay: Antibacterial activity against aminoglycoside-resistant Pseudomonas aeruginosa expressing AAC(6')-2 by broth microdilution method; assay type: functional; method in brief: as §2
[17] = tested on: Staphylococcus aureus; assay: microbe, parasite or virus in culture
[18] = tested on: Escherichia coli; assay: Antibacterial activity against aminoglycoside-resistant Escherichia coli expressing AAC(3)-2 by broth microdilution method
[19] = tested on: Escherichia coli; assay: Antibacterial activity against aminoglycoside-resistant Escherichia coli expressing APH(3')-1b by broth microdilution method
[20] = tested on: Escherichia coli; assay: Antibacterial activity against aminoglycoside-resistant Escherichia coli expressing AAC(3)-IVa by broth microdilution method
[21] = tested on: Klebsiella pneumoniae; assay: Antibacterial activity against aminoglycoside-resistant Klebsiella pneumoniae expressing ANT(2'')-I by broth microdilution method
[22] = tested on: Escherichia coli; assay: Antibacterial activity against aminoglycoside-resistant Escherichia coli expressing ANT(3)-2 by broth microdilution method; assay type: functional; method in brief: as §2

Row | SMILES | MIC [1] [µg/mL] | MIC [2] [µg/mL] | MIC [3] [µg/mL] | MIC50 [4] [µg/mL] | MIC50 [5] [µg/mL] | MIC90 [5] [µg/mL] | MIC50 [6] [µg/mL] | MIC90 [6] [µg/mL] | MIC50 [7] [µg/mL] | MIC50 [8] [µg/mL] | MIC90 [8] [µg/mL] | MIC50 [9] [µg/mL] | MIC90 [9] [µg/mL] | MIC [10] [µg/mL] | MIC [11] [µg/mL] | MIC [12] [µg/mL] | MIC [13] [µg/mL] | MIC [14] [µg/mL] | MIC [15] [µg/mL] | MIC [16] [µg/mL] | other results
1 | NCC[C@H](O)C(=O)N[C@@H]1C[C@H](N)[C@@H](O[C@H]2O[C@H](CN)[C@@H](O)[C@H](O)[C@H]2O)[C@H](O)[C@H]1O[C@H]1O[C@H](CO)[C@@H](O)[C@H](N)[C@H]1O [AMIKACIN] | 64 | 2 (≈ 3.42 µM) | 4 (≈ 6.83 µM) | 32 (≈ 54.6 µM) | 32 (≈ 54.6 µM) | > 64 | 8 (≈ 13.7 µM) | 64 (≈ 109 µM) | 8 (≈ 13.7 µM) | > 64 | > 64 | 16 (≈ 27.3 µM) | > 64 | 4 (≈ 6.83 µM) | 4 (≈ 6.83 µM) | 30 (≈ 51.2 µM) | 30 (≈ 51.2 µM) | 30 (≈ 51.2 µM) | 4 (≈ 6.83 µM) | 14 (≈ 23.9 µM) | MIC [17]: > 64 µg/mL; MIC [18]: 4 µg/mL (≈ 6.83 µM); MIC [19]: 0.5 µg/mL (≈ 0.854 µM); MIC [20]: 4 µg/mL (≈ 6.83 µM); MIC [21]: 2 µg/mL (≈ 3.42 µM)
2 | CN[C@@H]1[C@@H](O)[C@@H](O[C@@H]2[C@@H](O)[C@H](O[C@H]3OC(CNCCO)=CC[C@H]3N)[C@@H](N)C[C@H]2NC(=O)[C@@H](O)CCN)OC[C@]1(C)O [PLAZOMICIN] | 4 | 4 (≈ 6.75 µM) | 4 (≈ 6.75 µM) | 0.5 (≈ 0.844 µM) | 0.5 (≈ 0.844 µM) | 1 (≈ 1.69 µM) | 4 (≈ 6.75 µM) | 8 (≈ 13.5 µM) | 8 (≈ 13.5 µM) | 16 (≈ 27 µM) | 32 (≈ 54 µM) | 8 (≈ 13.5 µM) | 64 (≈ 108 µM) | 1 (≈ 1.69 µM) | 1 (≈ 1.69 µM) | 1 (≈ 1.69 µM) | 1 (≈ 1.69 µM) | 1 (≈ 1.69 µM) | 4 (≈ 6.75 µM) | 6 (≈ 10.1 µM) | MIC [22]: 2 µg/mL (≈ 3.37 µM); MIC [17]: 1 µg/mL (≈ 1.69 µM); MIC [19]: 0.25 µg/mL (≈ 0.422 µM); MIC [20]: 1 µg/mL (≈ 1.69 µM); MIC [21]: 1 µg/mL (≈ 1.69 µM)
